Measured values taken from ChEMBL document CHEMBL1152833, “Synthesis of some novel N4-(naphtha[1,2-d]thiazol-2-yl)semicarbazides as potential anticonvulsants” (Eur J Med Chem, 2009).
Calls of active or inactive are those of the source.

Tests used:
Mus musculus [1] = test: Anticonvulsant activity in ip dosed Swiss albino mouse assessed as minimum drug concentration required for inhibition of pentylenetetrazole-induced seizures in half or more of mouse after 4 hrs by scPTZ test; type: functional
Outline: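 Male Swiss albino mice (18–25 g) were dosed i.p. at 30, 100 and 300 mg/kg, examined at 0.5 and 4 h. PTZ 85 mg/kg (CD97) was given and the animals were […]. Protection meant absence of any threshold convulsion, i.e. clonic spasm lasting at least 5 s. The value is the minimum dose active in half or more of the mice.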

Mus musculus [2] = test: Anticonvulsant activity against maximal electroshock-induced seizures in Swiss albino mouse at 300 mg/kg, ip after 4 hrs by MES test; type: functional, organism-based; parameters: dose 300 mg/kg
Outline: (§1)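 Male Swiss albino mice (18–25 g) received compound i.p. at 30, 100 and 300 mg/kg. MES seizures were induced after 0.5 and 4 h, with a drop of 0.9% saline placed in the eye before the electrodes went on. Protection meant abolition of the hind-limb tonic extensor component. The tabulated value is the minimum dose protecting half or more of the mice.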

Mus musculus [3] = test: Anticonvulsant activity in ip dosed Swiss albino mouse assessed as minimum drug concentration required for inhibition of maximal electroshock-induced seizure in half or more of mouse after 0.5 hrs by MES test; type: functional; outline: as §1
Mus musculus [4] = test: Toxicity to Swiss albino mouse assessed as occurrence of myoclonic jerks at 300 mg/kg, ip after 0.5 hrs; type: organism-based; parameters: dose 300 mg/kg, route intraperitoneal; conditions: in vivo
Mus musculus [5] = test: Neurotoxicity in ip dosed Swiss albino mouse assessed as minimum drug concentration required for falling off the rotarod by half or more of mouse after 4 hrs by rotarod test; type: toxicity, organism-based; conditions: in vivo
Outline: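 Rotarod test in male Swiss albino mice (18–25 g) after i.p. dosing at 30, 100 and 300 mg/kg, read at 0.5 and 4 h. Mice falling within 30 s in a pre-check were excluded. Neurotoxicity was scored as the minimum dose at which half or more of the mice fell off the rod.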

Mus musculus [6] = test: Neurotoxicity in Swiss albino mouse at 300 mg/kg, ip after 0.5 hrs by rotarod test; type: toxicity, organism-based; parameters: dose 300 mg/kg, route intraperitoneal; conditions: in vivo
Outline: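 Male Swiss albino mice (18-25 g) received the compound i.p. at 30, 100 or 300 mg/kg and were tested on the rotarod 0.5 and 4 h later. Mice were pre-checked, and any that fell off within 30 s were excluded. Neurotoxicity was scored as falling off the rod. The value is the minimum dose affecting half or more of the mice.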

In the case of `C/C(=N\NC(=O)Nc1nc2c(ccc3ccccc32)s1)c1ccc(C)cc1`, the Activity (Mus musculus [1]) is reported as 300 mg/kg, the Activity (Mus musculus [2]) is reported as “inactive” and the Activity (Mus musculus [3]) is reported as 300 mg/kg. For the same compound, the Activity (Mus musculus [4]) was “Toxic”, the Activity (Mus musculus [5]) was 300 mg/kg and the Activity (Mus musculus [6]) was “Non-toxic”.
